ChEMBL document CHEMBL3352770, “Click chemistry inspired synthesis and bioevaluation of novel triazolyl derivatives of osthol as potent cytotoxic agents” (Eur J Med Chem, 2014)

How the values were obtained:
[1] = Cytotoxicity against human HCT116 cells after 24 hrs by MTT assay; format: functional, cell-based; settings: HCT-116, 24 h
How it was run: (§1)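 Cells kept in DMEM with 10% foetal calf serum, penicillin and streptomycin, at 37 °C under 5% CO2. For assays serum lowered to 3%. Cells treated with test material at 0.04–60 µM for 24 h, then MTT (250 µg/mL) for 3 h. Formazan OD read at 570 nm. IC50 by non-linear regression, mean of triplicates. BEZ-235 as positive control.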

[2] = Cytotoxicity against human NCI-H322 cells after 24 hrs by MTT assay; format: functional, cell-based; settings: NCI-H322, 24 h; how it was run: as §1
[3] = tested on: A549; test: Cytotoxicity against human A549 cells after 24 hrs by MTT assay; format: functional, cell-based; settings: A549, 24 h; how it was run: as §1
[4] = tested on: A-431; test: Cytotoxicity against human A431 cells after 24 hrs by MTT assay; format: functional, cell-based; settings: A-431, 24 h; how it was run: as §1
[5] = tested on: T47D; test: Cytotoxicity against human T47D cells after 24 hrs by MTT assay; format: functional, cell-based; how it was run: as §1
[6] = Cytotoxicity against human PC3 cells after 24 hrs by MTT assay; format: functional, cell-based; settings: PC-3, 24 h; how it was run: as §1
[7] = tested on: COLO 205; test: Cytotoxicity against human COLO205 cells after 24 hrs by MTT assay; format: functional, cell-based; settings: COLO 205, 24 h; how it was run: as §1
[8] = tested on: COLO 205; test: Induction of apoptosis in human COLO205 cells assessed as accumulation at subG1 phase at 1 uM after 48 hrs by propidium iodide staining based flow cytometry (reference value: 12%); format: functional
[9] = tested on: COLO 205; test: Induction of cell cycle arrest in human COLO205 cells assessed as accumulation at G1 phase at 1 uM after 48 hrs by propidium iodide staining based flow cytometry (reference value: 45.7%); format: functional
[10] = tested on: COLO 205; test: Induction of cell cycle arrest in human COLO205 cells assessed as accumulation at S phase at 1 uM after 48 hrs by propidium iodide staining based flow cytometry (reference value: 13.8%); format: functional
[11] = tested on: COLO 205; test: Induction of cell cycle arrest in human COLO205 cells assessed as accumulation at G2 phase at 1 uM after 48 hrs by propidium iodide staining based flow cytometry (reference value: 13.2%); format: functional
[12] = tested on: COLO 205; test: Induction of mitochondrial membrane potential loss in human COLO205 cells at 1 uM after 48 hrs by Rh-123 staining based flow cytometry (reference value: 12.4%); format: functional

Structure (SMILES) | IC50 [1] [µM] | IC50 [2] [µM] | IC50 [3] [µM] | IC50 [4] [µM] | IC50 [5] [µM] | IC50 [6] [µM] | IC50 [7] [µM] | Activity [8] [%] | Activity [9] [%] | Activity [10] [%] | Activity [11] [%] | Activity [12] [%]
COc1ccc(/C=C\C(=O)O)c(OCc2cn(-c3ccccc3I)nn2)c1CC=C(C)C | 23.1 | 42.3 | 2.2 | 32.7 |  |  |  |  |  |  |  | 
COc1ccc(/C=C\C(=O)O)c(OCc2cn(-c3ccc4c(c3)OCO4)nn2)c1CC=C(C)C | 20.4 | 22.7 | 19.4 | 23.1 | 13.2 | 32 |  |  |  |  |  | 
COc1ccc(/C=C\C(=O)O)c(OCc2cn(CC(O)c3ccccc3)nn2)c1CC=C(C)C (centres undefined) | 45.3 | 35.4 |  |  | 17.3 | 14.2 | 43 |  |  |  |  | 
COc1ccc(/C=C\C(=O)O)c(OCc2cn(-c3ccccc3C(=O)N3CCC(O)C3)nn2)c1CC=C(C)C (centres undefined) | 32 |  |  | 31.5 | 13.4 | 36.2 | 25.4 |  |  |  |  | 
COc1ccc(/C=C\C(=O)O)c(OCc2cn(-c3nc4ccccc4s3)nn2)c1CC=C(C)C | 16.4 | 23 | 42.1 | 20.8 | 17.2 |  | 20.2 |  |  |  |  | 
COc1ccc(/C=C\C(=O)O)c(OCc2cn(-c3ccccc3C#N)nn2)c1CC=C(C)C | 38.3 | 14.4 | 38.6 | 10.3 | 8.8 |  | 3.2 |  |  |  |  | 
COc1ccc(/C=C\C(=O)O)c(OCc2cn(-c3ccc(C#N)cc3)nn2)c1CC=C(C)C | 21 | 18.6 | 42.2 | 23 | 10.2 |  | 32 |  |  |  |  | 
COc1ccc(/C=C\C(=O)O)c(OCc2cn(P(=O)(Oc3ccccc3)Oc3ccccc3)nn2)c1CC=C(C)C | 35.5 |  |  | 43.3 | 30.6 | 36.2 |  |  |  |  |  | 
COc1ccc(-n2cc(COc3c(/C=C\C(=O)O)ccc(OC)c3CC=C(C)C)nn2)cc1 | 8.7 |  | 10.2 |  |  |  |  |  |  |  |  | 
CC[C@@]1(O)C(=O)OCc2c1cc1n(c2=O)Cc2cc3ccccc3nc2-1 [CAMPTOTHECIN] |  |  |  |  |  |  |  | 69.4 | 11 | 4.9 | 2.2 | 30.8
COc1cccc(-n2cc(COc3c(/C=C\C(=O)O)ccc(OC)c3CC=C(C)C)nn2)c1 | 21.6 | 25.2 | 42.7 | 23.2 | 20.4 |  |  |  |  |  |  | 
